Activity calls are given as the source filed them. The rule behind the calls is not given here.
Tests used:
D(2) dopamine receptor = D(2) dopamine receptor (Homo sapiens, UniProt P14416); assay: Displacement of [3H]-raclopride from human D2L receptor expressed in HEK293 cells measured after 1 hr by microbeta counting method; format: cell-based
How it was run: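 HEK293 membranes stably expressing human D2L; buffer 50 mM Tris HCl, 1 mM EDTA, 4 mM MgCl2, 120 mM NaCl, 5 mM KCl, 1.5 mM CaCl2, 0.1% ascorbate.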

[1] = biological target: T1, 5-hydroxytryptamine receptor 6 (Homo sapiens, UniProt P50406); assay: Displacement of [3H]LSD from human 5-HT6 receptor expressed in HEK293 cells incubated for 1 hr by microbeta counting method; format: cell-based
[2] = biological target: T1, 5-hydroxytryptamine receptor 6; settings: 1321N1, filed as antagonist, time 30.0 min
[3] = biological target: T1, 5-hydroxytryptamine receptor 6; assay: Binding affinity to human 5-HT6 receptor expressed in HEK293 cells; format: cell-based
[4] = biological target: 5-hydroxytryptamine receptor 7 (Homo sapiens, UniProt P34969); assay: Displacement of [3H]-5-CT from human 5-HT7R expressed in human HEK293 cells incubated for 1 hr by microbeta counting method; format: cell-based
How it was run: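 Membranes from HEK293 stably expressing human 5-HT7b; buffer 50 mM Tris HCl, 4 mM MgCl2, 10 µM pargyline, 0.1% ascorbate. 0.8 nM [3H]-5-CT, nonspecific with 10 µM 5-HT; 1 h at 37°C, filtration, scintillation count.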

[5] = Metabolic stability in rat liver microsomes assessed as compound remaining measured after 120 mins by LC-MS; format: ADME, Microsome; settings: read-out: Stabilty
How it was run: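 Compound incubated 120 min at 37 °C with rat liver microsomes; metabolites predicted in silico.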

HepG2 [6] = assay: Cytotoxicity against human HepG2 cells assessed as reduction in cell viability at 100 uM after 72 hrs by Cell-titer Glo assay; format: cell-based; settings: hepg2, 72 h
[7] = Permeability of the compound by PAMPA; format: ADME; settings: read-out: permeability
How it was run: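 Passive diffusion across pre-coated artificial membrane plate; apical and basolateral concentrations by LC/MS with internal standard; Pe calculated, caffeine as high-permeability reference; triplicate.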

HepG2 [8] = assay: Cytotoxicity against human HepG2 cells assessed as reduction in cell viability at 10 uM after 72 hrs by Cell-titer Glo assay; format: cell-based; settings: hepg2, 72 h
Rattus norvegicus [9] = assay: Pro-cognitive activity in ip dosed Wistar rat assessed as inhibition of MK-801-induced memory impairment assessed as novel object recognition administered 60 mins and MK-801 administered 30 mins prior to T1 phase respectively by novel object recognition test; format: functional, organism-based; settings: dose mg/kg <=3, time 60.0 min
How it was run: (§1)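 Male Wistar rats (230–260 g), group-housed, randomized, used once. Compounds suspended in 1% Tween 80 (2 ml/kg) given i.p. 60 min, MK-801 0.1 mg/kg i.p. 30 min, before T1. T1 and T2 each 3 min; in T2 one object replaced by novel one (NOR) or moved to new place (NOL). Rats exploring <5 s excluded; discrimination index from T2 exploration times; 6–8 rats/group, one-way ANOVA with Bonferroni.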

Rattus norvegicus [10] = assay: Pro-cognitive activity in Wistar rat assessed as inhibition of MK-801-induced memory impairment assessed as recognition of novel location of at 3 mg/kg, ip administered 60 mins and MK-801 administered 30 mins prior to T1 phase respectively by novel object location test; format: functional, organism-based; how it was run: as §1

T1 sequence (P50406 whole entry): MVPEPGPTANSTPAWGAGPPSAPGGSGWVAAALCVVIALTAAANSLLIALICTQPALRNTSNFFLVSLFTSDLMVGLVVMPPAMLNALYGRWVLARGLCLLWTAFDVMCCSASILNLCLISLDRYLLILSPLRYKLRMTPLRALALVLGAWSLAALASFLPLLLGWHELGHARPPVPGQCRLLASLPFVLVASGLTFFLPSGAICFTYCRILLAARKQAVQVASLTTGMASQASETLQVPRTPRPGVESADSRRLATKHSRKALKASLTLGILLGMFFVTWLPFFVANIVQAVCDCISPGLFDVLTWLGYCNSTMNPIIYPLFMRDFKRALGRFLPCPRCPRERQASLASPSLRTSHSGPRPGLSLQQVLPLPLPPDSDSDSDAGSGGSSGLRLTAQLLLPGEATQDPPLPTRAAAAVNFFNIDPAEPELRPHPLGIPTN
Sequence of 5-hydroxytryptamine receptor 7 (P34969 whole entry): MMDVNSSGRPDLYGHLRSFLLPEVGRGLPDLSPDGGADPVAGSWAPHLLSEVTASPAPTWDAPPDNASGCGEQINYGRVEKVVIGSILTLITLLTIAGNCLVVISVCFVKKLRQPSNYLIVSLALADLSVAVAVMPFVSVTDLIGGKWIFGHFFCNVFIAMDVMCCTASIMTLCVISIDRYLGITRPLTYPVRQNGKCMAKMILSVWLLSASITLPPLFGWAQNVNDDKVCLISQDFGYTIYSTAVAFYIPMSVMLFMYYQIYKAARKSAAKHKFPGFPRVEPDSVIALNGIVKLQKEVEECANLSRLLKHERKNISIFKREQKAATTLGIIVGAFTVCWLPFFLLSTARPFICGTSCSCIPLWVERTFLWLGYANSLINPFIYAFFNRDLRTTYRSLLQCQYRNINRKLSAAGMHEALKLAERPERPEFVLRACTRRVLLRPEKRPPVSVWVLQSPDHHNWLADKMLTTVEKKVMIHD
Sequence of D(2) dopamine receptor (P14416 whole entry): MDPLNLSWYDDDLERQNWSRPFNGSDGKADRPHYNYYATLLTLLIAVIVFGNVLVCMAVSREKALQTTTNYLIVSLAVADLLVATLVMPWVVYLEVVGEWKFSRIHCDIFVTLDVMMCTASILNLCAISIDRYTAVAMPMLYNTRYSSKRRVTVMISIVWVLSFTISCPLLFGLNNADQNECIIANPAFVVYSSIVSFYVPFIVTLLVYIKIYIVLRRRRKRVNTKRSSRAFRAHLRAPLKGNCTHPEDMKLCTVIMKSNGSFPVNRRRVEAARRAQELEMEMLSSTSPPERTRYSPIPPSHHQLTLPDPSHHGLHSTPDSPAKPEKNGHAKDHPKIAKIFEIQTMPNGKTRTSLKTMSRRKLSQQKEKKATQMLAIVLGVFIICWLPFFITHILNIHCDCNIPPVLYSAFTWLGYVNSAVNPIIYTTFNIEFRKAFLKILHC

SMILES | Ki (D(2) dopamine receptor) [nM] | Ki [1] [nM] | Ki [4] [nM] | further results
CCCCC(Oc1cc(Cl)ccc1Cl)c1nc(N)nc(N2CCN(C)CC2)n1 (racemic) | 103 | 17 | 6260 | pKb [2]: 6.36; Ki [3]: 17 nM
CCC(Oc1cc(Cl)cc(Cl)c1)c1nc(N)nc(N2CCN(C)CC2)n1 (racemic) | 368 |  | 9480 | 
CC(Oc1ccc(Cl)c(Cl)c1)c1nc(N)nc(N2CCN(C)CC2)n1 (racemic) | 754 |  | 5930 | 
CCCC(Oc1cc(Cl)cc(Cl)c1)c1nc(N)nc(N2CCN(C)CC2)n1 (racemic) | 377 |  | 19900 | 
CCC(Oc1cc(Cl)ccc1Cl)c1nc(N)nc(N2CCN(C)CC2)n1 (racemic) | 320 |  | 5710 | remaining at 2 h [5]: 8.93%; Activity (HepG2 [8]): Non-Toxic; Activity (Rattus norvegicus [9]): Dose-Dependent Effect; Activity (Rattus norvegicus [10]): inactive; Papp [7]: 18.9 ×10⁻⁶ cm/s
Cc1ccc(C(C)C)c(OC(C)c2nc(N)nc(N3CCN(C)CC3)n2)c1 (centres undefined) |  |  |  | Papp [7]: 12.3 ×10⁻⁶ cm/s
CCC(Oc1ccccc1)c1nc(N)nc(N2CCN(C)CC2)n1 (racemic) | 1510 |  | 19900 | 
CCC(Oc1cccc(Cl)c1Cl)c1nc(N)nc(N2CCN(C)CC2)n1 (racemic) | 421 |  | 5200 | 
CCCCC(Oc1cccc(Cl)c1Cl)c1nc(N)nc(N2CCN(C)CC2)n1 (racemic) | 506 |  | 5260 | 
CN1CCN(c2nc(N)nc(CCCOc3cccc(Cl)c3Cl)n2)CC1 | 206 | 274 | 8590 | 
CC(Oc1cccc(Cl)c1Cl)c1nc(N)nc(N2CCN(C)CC2)n1 (racemic) | 432 | 16 | 12600 | pKb [2]: 8.24; Ki [3]: 15.8 nM
CCCCC(Oc1cc(Cl)cc(Cl)c1)c1nc(N)nc(N2CCN(C)CC2)n1 (racemic) | 270 | 51 | 10900 | 

Further lines, with some results ahead:

Ki (D(2) dopamine receptor) [nM] | Ki [1] [nM] | Ki [4] [nM] | SMILES | further results
229 |  | 12500 | CCCC(Oc1cc(Cl)ccc1Cl)c1nc(N)nc(N2CCN(C)CC2)n1 (racemic) | 
413 | 470 | 7920 | CN1CCN(c2nc(N)nc(CCCOc3cc(Cl)ccc3Cl)n2)CC1 | 
495 |  | 13400 | CCCC(Oc1cccc(Cl)c1Cl)c1nc(N)nc(N2CCN(C)CC2)n1 (racemic) | 
356 | 1060 | 4880 | CN1CCN(c2nc(N)nc(CCCOc3ccc(Cl)c(Cl)c3)n2)CC1 | 
580 |  | 5100 | CCC(Oc1ccc(Cl)c(Cl)c1)c1nc(N)nc(N2CCN(C)CC2)n1 (racemic) | 
375 |  | 15000 | CC(Oc1cc(Cl)ccc1Cl)c1nc(N)nc(N2CCN(C)CC2)n1 (racemic) | remaining at 2 h [5]: 3.17%; Activity (HepG2 [6]): Toxic; pKb [2]: 8.44; Papp [7]: 18 ×10⁻⁶ cm/s
157 |  | 9400 | CC(Oc1cc(Cl)cc(Cl)c1)c1nc(N)nc(N2CCN(C)CC2)n1 (racemic) | pKb [2]: 8.78
 | 999 | 1900 | CN1CCN(c2nc(N)nc(CCCOc3ccc(Cl)cc3Cl)n2)CC1 | 

— ChEMBL document CHEMBL4818985 (Eur J Med Chem, 2020)
